Activity calls are given as the source filed them. No cut-off for these calls is given here.
Tests used:
HaCaT [1] = test: Antiproliferative activity against human HaCaT cells at 1 uM after 24 hrs by BrdU incorporation assay; assay type: functional, cell-based
Procedure, shortened: (§1)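 HaCaT human keratinocytes were grown in high-glucose DMEM with 10% FBS and 2 mM L-glutamine at 37 °C and 5% CO2 to 80% confluency. Cells were treated 24 h with compound at 1, 10 or 50 µM (final DMSO ≤0.1%). Proliferation was read by BrdU incorporation as % of DMSO control; three experiments.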

[2] = target: T1, Prostaglandin G/H synthase 1 (Mus musculus, UniProt P22437); test: Inhibition of COX-1 in mouse J774 cells assessed as reduction in PGE2 level using arachidonic acid as substrate preincubated for 15 mins followed by incubation with arachidonic acid for 30 mins by radio immunoassay; assay type: cell-based
T1 sequence (P22437 whole entry): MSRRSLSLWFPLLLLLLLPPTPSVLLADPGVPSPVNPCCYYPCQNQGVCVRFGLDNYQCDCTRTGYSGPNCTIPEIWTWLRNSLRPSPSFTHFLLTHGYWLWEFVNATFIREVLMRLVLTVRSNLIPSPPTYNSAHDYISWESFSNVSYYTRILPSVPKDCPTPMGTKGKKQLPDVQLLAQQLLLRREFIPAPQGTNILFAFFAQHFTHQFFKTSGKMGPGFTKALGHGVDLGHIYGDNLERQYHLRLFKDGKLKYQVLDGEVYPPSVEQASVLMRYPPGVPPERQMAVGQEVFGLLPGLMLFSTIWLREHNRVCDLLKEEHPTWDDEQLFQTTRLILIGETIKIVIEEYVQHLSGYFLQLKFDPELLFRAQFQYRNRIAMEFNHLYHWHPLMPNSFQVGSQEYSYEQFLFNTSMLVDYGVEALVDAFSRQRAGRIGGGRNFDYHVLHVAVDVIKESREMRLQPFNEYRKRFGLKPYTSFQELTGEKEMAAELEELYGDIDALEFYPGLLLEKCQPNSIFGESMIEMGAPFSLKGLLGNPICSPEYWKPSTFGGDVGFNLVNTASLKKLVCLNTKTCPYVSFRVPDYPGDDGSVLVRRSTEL
Procedure, shortened: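 Murine J774 macrophages (2.5 × 10^5 cells/mL) were adhered 2 h at 37 °C and given fresh medium. Cells were pretreated with compound at 100 µM for 15 min, then incubated 30 min at 37 °C with 15 µM arachidonic acid. Supernatant PGE2 was measured by RIA as % inhibition versus control; triplicate wells, three experiments, IC50 from a sigmoidal variable-slope fit.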

HaCaT [3] = test: Antiproliferative activity against human HaCaT cells after 24 hrs by BrdU incorporation assay; assay type: functional, cell-based; procedure, shortened: as §1
HaCaT [4] = test: Cytotoxicity against human HaCaT cells at 1 to 50 uM after 24 hrs by LDH release assay; assay type: cell-based
Procedure, shortened: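 HaCaT cells were grown in high-glucose DMEM with 10% FBS to 80% confluency. They were exposed 24 h to compound at 1–50 µM (final DMSO ≤0.1%). LDH release was expressed as a percentage of Triton X-100 lysis (100%); mean of three experiments.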

[5] = target: T2, Prostaglandin G/H synthase 2 (Mus musculus, UniProt Q05769); test: Inhibition of COX-2 in mouse J774 cells assessed as reduction in LPS-induced PGE2 level incubated for 24 hrs by radio immunoassay; assay type: cell-based
T2 sequence (Q05769 whole entry): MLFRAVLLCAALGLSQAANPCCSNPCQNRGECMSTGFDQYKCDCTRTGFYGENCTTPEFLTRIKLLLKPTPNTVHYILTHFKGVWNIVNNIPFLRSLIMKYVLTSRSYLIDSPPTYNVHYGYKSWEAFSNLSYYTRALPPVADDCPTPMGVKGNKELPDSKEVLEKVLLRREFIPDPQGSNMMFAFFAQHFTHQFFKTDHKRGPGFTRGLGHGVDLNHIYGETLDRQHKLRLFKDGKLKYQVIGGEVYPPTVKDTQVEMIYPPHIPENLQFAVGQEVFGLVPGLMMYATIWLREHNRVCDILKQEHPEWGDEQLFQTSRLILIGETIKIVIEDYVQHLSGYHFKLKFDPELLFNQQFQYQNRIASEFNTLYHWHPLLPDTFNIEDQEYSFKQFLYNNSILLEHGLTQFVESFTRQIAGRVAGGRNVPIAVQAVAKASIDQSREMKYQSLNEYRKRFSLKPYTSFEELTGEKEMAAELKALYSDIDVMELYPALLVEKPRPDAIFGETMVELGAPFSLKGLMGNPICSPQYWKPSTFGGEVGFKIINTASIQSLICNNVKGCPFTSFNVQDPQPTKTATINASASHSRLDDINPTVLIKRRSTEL
Procedure, shortened: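 Murine J774 macrophages were stimulated for 24 h with E. coli LPS (10 µg/mL) to induce COX-2, with or without compound (0.001–10 µM). Supernatant PGE2 was measured by RIA as % inhibition of production versus control; triplicate wells, mean of three experiments, IC50 from a sigmoidal variable-slope fit.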

HaCaT [6] = test: Antiproliferative activity against human HaCaT cells at 50 uM after 24 hrs by BrdU incorporation assay; assay type: functional, cell-based; procedure, shortened: as §1
Mus musculus = species on record: Mus musculus; test: Selectivity ratio of IC50 for mouse COX-1 to IC50 for mouse COX-2
Procedure, shortened: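 In J774 cells, the ratio was taken as COX-1 IC50 over COX-2 IC50. COX-1 activity: 15 min compound pretreatment, then 30 min with 15 µM arachidonic acid. COX-2 activity: 24 h LPS (10 µg/mL) induction with compound. PGE2 was measured by RIA in both; IC50 values came from sigmoidal fits of three experiments.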

HaCaT [7] = test: Antiproliferative activity against human HaCaT cells at 10 uM after 24 hrs by BrdU incorporation assay; assay type: functional, cell-based; procedure, shortened: as §1

Row | Structure (SMILES) | Activity (HaCaT [1]) | IC50 [2] | Activity (HaCaT [3]) | Activity (HaCaT [4]) | IC50 [5] | Activity (HaCaT [6]) | Ratio IC50 (Mus musculus) | Activity (HaCaT [7])
1 | CCCOCCc1cc(-c2ccc(S(C)(=O)=O)cc2)n(-c2ccc(F)c(F)c2)c1C | inactive | > 100 µM | Dose-dependent effect | Non-toxic | 0.018 µM | Active | > 5560 | Active
2 | CCCOCCc1cc(-c2ccc(S(C)(=O)=O)cc2)n(-c2cccc(F)c2)c1C | inactive | > 100 µM | inactive | Non-toxic | 0.013 µM | inactive | > 7690 | inactive
3 | Cc1c(CCOCCF)cc(-c2ccc(S(C)(=O)=O)cc2)n1-c1ccc(F)c(F)c1 | inactive | > 100 µM | Dose-dependent effect | Non-toxic | 0.029 µM | Active | > 3450 | Active
4 | Cc1c(CCOCCCF)cc(-c2ccc(S(C)(=O)=O)cc2)n1-c1cccc(F)c1 | inactive | > 100 µM | inactive | Non-toxic | 0.135 µM | inactive | > 2860 | inactive
5 | Cc1c(CCOCCF)cc(-c2ccc(S(C)(=O)=O)cc2)n1-c1cccc(F)c1 | inactive | > 100 µM | Dose-dependent effect | Non-toxic | 0.14 µM | Active | > 714 | Active
6 | Cc1c(CCOCCF)cc(-c2ccc(S(C)(=O)=O)cc2)n1-c1ccc(F)cc1 | inactive | > 100 µM | Dose-dependent effect | Non-toxic | 0.013 µM | Active | > 7690 | Active
7 | Cc1c(CCOCCCF)cc(-c2ccc(S(C)(=O)=O)cc2)n1-c1ccc(F)c(F)c1 | inactive | > 100 µM | Dose-dependent effect | Non-toxic | 0.019 µM | Active | > 5260 | Active

Source: ChEMBL document CHEMBL3758101, “Synthesis and biological evaluation of fluorinated 1,5-diarylpyrrole-3-alkoxyethyl ether derivatives as selective COX-2 inhibitors endowed with anti-inflammatory activity” (Eur J Med Chem, 2016)
